Results on six molecules are retold here after ChEMBL document CHEMBL4342473, “Lead Optimization of Benzoxazolone Carboxamides as Orally Bioavailable and CNS Penetrant Acid Ceramidase Inhibitors” (J Med Chem, 2020).

Data set [1] addresses T1, Acid ceramidase (Homo sapiens) (UniProt Q13510).
T1 sequence (whole entry): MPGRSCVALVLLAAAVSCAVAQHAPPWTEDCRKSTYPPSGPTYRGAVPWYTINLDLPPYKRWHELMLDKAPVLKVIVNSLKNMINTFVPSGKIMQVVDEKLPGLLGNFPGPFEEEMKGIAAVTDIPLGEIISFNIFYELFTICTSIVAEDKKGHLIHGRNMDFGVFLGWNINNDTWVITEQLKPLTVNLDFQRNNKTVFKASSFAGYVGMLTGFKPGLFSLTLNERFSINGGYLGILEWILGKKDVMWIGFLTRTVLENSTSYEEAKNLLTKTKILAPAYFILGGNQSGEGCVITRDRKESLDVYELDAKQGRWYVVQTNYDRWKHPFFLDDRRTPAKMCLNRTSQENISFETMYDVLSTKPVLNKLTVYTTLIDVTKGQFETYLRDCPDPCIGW
Description: Inhibition of human acid ceramidase expressed in HEK293 cells up to 10 uM using Rbm14-12 as substrate preincubated for 10 mins followed by substrate addition and measured after 3 hrs by fluorescence assay. The data set is classed as cell-based.

Data set [2] can be described thus: Half life in mouse liver microsomes at 4.6 uM preincubated for 15 mins followed by NADPH addition and measured up to 60 mins by LC-MS/MS analysis. The data set is classed as ADME, Microsome. Put shortly: (§1)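 Mouse liver microsome stability; half-life and % parent remaining at 60 min; mean of at least two independent experiments, each in two technical replicates.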
For orientation: Liver microsomes are a subcellular fraction often used to study metabolism.

Data set [3] addresses T1, Acid ceramidase (Homo sapiens). Description: Inhibition of human acid ceramidase expressed in HEK293 cells at 10 uM using Rbm14-12 as substrate preincubated for 10 mins followed by substrate addition and measured after 3 hrs by fluorescence assay. The data set is classed as cell-based.
Data set [4] has the same target. Description: Inhibition of human acid ceramidase expressed in HEK293 cells at 1 uM using Rbm14-12 as substrate preincubated for 10 mins followed by substrate addition and measured after 3 hrs by fluorescence assay. The data set is classed as cell-based.
Data set [5] can be described thus: Microsomal stability in mouse liver microsomes assessed as parent compound remaining at 4.6 uM preincubated for 15 mins followed by NADPH addition and measured after 60 mins by LC-MS/MS analysis. Type of data set: ADME, Microsome. As to conditions: read-out: Stability. Put shortly:
as §1

Calls of active or inactive are those of the source.

Take `O=C1Cc2ccccc2N1C(=O)NCCCCc1ccccc1`: the inhibition result in data set [1] is “inactive”.
A word on the half-life: it is the time needed for the level to fall by half in the phase considered. Higher therefore signals slow loss. Turning to `O=C(NCCCCc1ccccc1)n1c2c(oc1=O)CCNC2`, the half-life at 4.6 µM in data set [2] is less than 15 min.
The same measure, in the same setting: for `O=C(NCCCCc1ccccc1)n1c2c(oc1=O)CNCC2` the value was less than 15 min.
`O=C1C(=O)N(C(=O)NCCCCc2ccccc2)c2ccccc21`: the inhibition result in data set [1] was “inactive”.
`CN1CCC(c2ccc3[nH]c(=O)oc3c2)CC1`: the inhibition entry in data set [3] and in data set [4] was “inactive” in each case.
As to `CCCCCNC(=O)n1c(=O)oc2cc(C3CCN(C)CC3)ccc21`, the remaining at 1 h, 4.6 µM in data set [5] is 60%.
